# Measured values taken from ChEMBL document CHEMBL2010643 (Bioorg Med Chem Lett, 2012).
# Calls of active or inactive are those of the source. The calls are words filed in the database; no cut-off is given here.
# Assays:
# [1] = target: Tau-tubulin kinase 1 (Homo sapiens) (UniProt Q5TCY1); assay: Inhibition of TTBK1 assessed as residual activity at 1 uM relative to control
# Outline: (§1)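 Radioactivity-based enzymatic kinase assays run across a 124-kinase profiling panel (Dundee), reporting the remaining kinase activity relative to a control.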
# [2] = target: Tyrosine-protein kinase ZAP-70 (Homo sapiens) (UniProt P43403); assay: Inhibition of ZAP70 assessed as residual activity at 1 uM relative to control; outline: as §1
# [3] = target: Tyrosine-protein kinase CSK (Homo sapiens) (UniProt P41240); assay: Inhibition of CSK assessed as residual activity at 10 uM relative to control
# [4] = target: Death-associated protein kinase 1 (Homo sapiens) (UniProt P53355); assay: Inhibition of DAPK1 assessed as residual activity at 10 uM relative to control
# [5] = target: Glycogen synthase kinase-3 beta (Homo sapiens) (UniProt P49841); assay: Inhibition of GSK3b assessed as residual activity at 10 uM relative to control
# [6] = target: Inhibitor of nuclear factor kappa-B kinase subunit beta (Homo sapiens) (UniProt O14920); assay: Inhibition of IKKbeta assessed as residual activity at 10 uM relative to control
# [7] = target: Insulin receptor-related protein (Homo sapiens) (UniProt P14616); assay: Inhibition of IRR assessed as residual activity at 10 uM relative to control
# [8] = target: Dual specificity mitogen-activated protein kinase kinase 1 (Homo sapiens) (UniProt Q02750); assay: Inhibition of MKK1 assessed as residual activity at 10 uM relative to control
# [9] = target: MAP kinase-interacting serine/threonine-protein kinase 2 (Homo sapiens) (UniProt Q9HBH9); assay: Inhibition of MNK2 assessed as residual activity at 10 uM relative to control
# [10] = target: Serine/threonine-protein kinase PAK 5 (Homo sapiens) (UniProt Q9P286); assay: Inhibition of PAK5 assessed as residual activity at 10 uM relative to control
# [11] = target: Serine/threonine-protein kinase pim-2 (Homo sapiens) (UniProt Q9P1W9); assay: Inhibition of PIM2 assessed as residual activity at 10 uM relative to control
# [12] = target: Leucine-rich repeat serine/threonine-protein kinase 2 (Homo sapiens, UniProt Q5S007); assay: Inhibition of wild-type LRRK2 phosphorylation at Ser935 expressed in HEK293 cells after 90 mins by immunoblot analysis; format: cell-based
# Outline: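 HEK293 cells stably expressing wild-type GFP-LRRK2 exposed to DMSO or increasing inhibitor concentrations for 90 min. Lysates immunoblotted for LRRK2 phosphorylated at Ser910 and Ser935 and for total LRRK2.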
# [13] = system: Plasma; assay: AUClast in Swiss albino mouse plasma at 1 mg/kg, iv; format: ADME, organism-based; set-up: time 0 - last, dose 1 mg/kg, route intravenous; conditions: in vivo
# Outline: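 Male Swiss Albino mice were given a single dose, either intravenous at 1 mg/kg or oral at 10 mg/kg. AUClast was measured in plasma and in brain. Half-life, plasma clearance, volume of distribution and oral bioavailability were derived from the plasma data.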
# [14] = target: Protein kinase C alpha type (Homo sapiens) (UniProt P17252); assay: Inhibition of PKCalpha assessed as residual activity at 10 uM relative to control
# [15] = target: Serine/threonine-protein kinase N2 (Homo sapiens) (UniProt Q16513); assay: Inhibition of PRK2 assessed as residual activity at 10 uM relative to control
# [16] = target: Angiopoietin-1 receptor (Homo sapiens) (UniProt Q02763); assay: Inhibition of TIE2 assessed as residual activity at 10 uM relative to control; outline: as §1
# [17] = target: Dual specificity protein kinase TTK (Homo sapiens) (UniProt P33981); assay: Inhibition of TTK assessed as residual activity at 10 uM relative to control; outline: as §1
# [18] = target: Tyrosine-protein kinase ZAP-70 (Homo sapiens) (UniProt P43403); assay: Inhibition of ZAP70 assessed as residual activity at 10 uM relative to control; outline: as §1
# [19] = target: Tyrosine-protein kinase BTK (Homo sapiens) (UniProt Q06187); assay: Inhibition of BTK assessed as residual activity at 1 uM relative to control
# Outline: (§2)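 Standard radioactivity-based enzymatic assays were run across a 124-kinase panel (Dundee profiling), with compound at 1 µM. Kinase activity was expressed relative to control.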
# [20] = target: Cyclin-dependent kinase 2/cyclin A (Homo sapiens) (UniProt P24941+P20248+P78396); assay: Inhibition of CDK2-Cyclin A assessed as residual activity at 1 uM relative to control; format: protein-complex assay; outline: as §2
# [21] = system: Mus musculus; assay: Inhibition of LRRK2 phosphorylation at Ser935 in C57BL/6 mouse kidney at 50 mg/kg, po administered for 8 hrs followed by 2 hrs dosing; format: functional, organism-based; set-up: dose 50 mg/kg
# Outline: (§3)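 Mice were dosed by oral gavage at 10 or 50 mg/kg. Brain, spleen and kidney were collected. Endogenous LRRK2 was resolved by SDS–PAGE and blotted with phospho-specific antibodies to Ser910 and Ser935 and with an antibody to total LRRK2.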
# [22] = system: Mus musculus; assay: Inhibition of LRRK2 phosphorylation at Ser910 in C57BL/6 mouse kidney at 10 mg/kg, po administered for 8 hrs followed by 2 hrs dosing; format: functional, organism-based; set-up: dose 10 mg/kg; outline: as §3
# [23] = system: Mus musculus; assay: Inhibition of LRRK2 phosphorylation at Ser935 in C57BL/6 mouse spleen at 10 mg/kg, po administered for 8 hrs followed by 2 hrs dosing; format: functional, organism-based; set-up: dose 10 mg/kg; outline: as §3
# [24] = system: Mus musculus; assay: Inhibition of LRRK2 phosphorylation at Ser910 in C57BL/6 mouse brain at 10 to 50 mg/kg, po administered for 8 hrs followed by 2 hrs dosing; format: functional, organism-based; outline: as §3
# [25] = target: Ephrin type-B receptor 1 (Homo sapiens) (UniProt P54762); assay: Inhibition of EPH-B1 assessed as residual activity at 1 uM relative to control; outline: as §2
# [26] = target: Mitogen-activated protein kinase 15 (Homo sapiens) (UniProt Q8TD08); assay: Inhibition of ERK8 assessed as residual activity at 1 uM relative to control; outline: as §2
# [27] = target: Maternal embryonic leucine zipper kinase (Homo sapiens) (UniProt Q14680); assay: Inhibition of MELK assessed as residual activity at 1 uM relative to control
# [28] = target: Dual specificity mitogen-activated protein kinase kinase 1 (Homo sapiens) (UniProt Q02750); assay: Inhibition of MKK1 assessed as residual activity at 1 uM relative to control
# [29] = target: Dual specificity mitogen-activated protein kinase kinase 2 (Homo sapiens) (UniProt P36507); assay: Inhibition of MKK2 assessed as residual activity at 1 uM relative to control
# [30] = target: Dual specificity mitogen-activated protein kinase kinase 6 (Homo sapiens) (UniProt P52564); assay: Inhibition of MKK6 assessed as residual activity at 1 uM relative to control
# [31] = Inhibition of PKA assessed as residual activity at 1 uM relative to control
# [32] = target: Protein kinase C alpha type (Homo sapiens) (UniProt P17252); assay: Inhibition of PKCalpha assessed as residual activity at 1 uM relative to control
# [33] = target: Receptor-interacting serine/threonine-protein kinase 2 (Homo sapiens) (UniProt O43353); assay: Inhibition of RIPK2 assessed as residual activity at 1 uM relative to control
# [34] = Inhibition of CK2 assessed as residual activity at 1 uM relative to control
# [35] = target: Serine/threonine-protein kinase Sgk1 (Homo sapiens) (UniProt O00141); assay: Inhibition of SGK1 assessed as residual activity at 1 uM relative to control
# Serine/threonine-protein kinase Sgk1 (Homo sapiens), sequence (O00141 whole entry): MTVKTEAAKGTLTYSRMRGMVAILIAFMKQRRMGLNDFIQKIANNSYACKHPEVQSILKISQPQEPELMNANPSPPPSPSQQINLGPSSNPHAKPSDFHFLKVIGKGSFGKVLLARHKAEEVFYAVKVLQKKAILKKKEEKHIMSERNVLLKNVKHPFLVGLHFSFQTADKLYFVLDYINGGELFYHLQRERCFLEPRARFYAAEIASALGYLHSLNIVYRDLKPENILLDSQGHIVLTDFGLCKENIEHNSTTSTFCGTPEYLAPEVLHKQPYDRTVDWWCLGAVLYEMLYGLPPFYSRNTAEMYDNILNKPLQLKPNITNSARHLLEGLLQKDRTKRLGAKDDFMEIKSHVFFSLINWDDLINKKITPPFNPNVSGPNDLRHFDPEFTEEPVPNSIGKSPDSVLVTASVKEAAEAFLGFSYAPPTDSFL
# Dual specificity mitogen-activated protein kinase kinase 1 (Homo sapiens), sequence (Q02750 whole entry): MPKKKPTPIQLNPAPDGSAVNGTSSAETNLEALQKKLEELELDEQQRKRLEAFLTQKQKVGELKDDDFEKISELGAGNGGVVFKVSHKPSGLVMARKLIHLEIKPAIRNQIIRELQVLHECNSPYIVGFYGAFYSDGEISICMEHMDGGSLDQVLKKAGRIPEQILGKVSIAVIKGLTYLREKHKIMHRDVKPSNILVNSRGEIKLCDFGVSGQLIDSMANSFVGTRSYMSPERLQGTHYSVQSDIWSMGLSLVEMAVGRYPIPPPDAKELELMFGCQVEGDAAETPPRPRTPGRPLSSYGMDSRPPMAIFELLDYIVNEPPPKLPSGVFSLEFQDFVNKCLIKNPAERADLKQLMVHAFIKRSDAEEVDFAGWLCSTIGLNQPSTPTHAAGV
# Tyrosine-protein kinase ZAP-70 (Homo sapiens), sequence (P43403 whole entry): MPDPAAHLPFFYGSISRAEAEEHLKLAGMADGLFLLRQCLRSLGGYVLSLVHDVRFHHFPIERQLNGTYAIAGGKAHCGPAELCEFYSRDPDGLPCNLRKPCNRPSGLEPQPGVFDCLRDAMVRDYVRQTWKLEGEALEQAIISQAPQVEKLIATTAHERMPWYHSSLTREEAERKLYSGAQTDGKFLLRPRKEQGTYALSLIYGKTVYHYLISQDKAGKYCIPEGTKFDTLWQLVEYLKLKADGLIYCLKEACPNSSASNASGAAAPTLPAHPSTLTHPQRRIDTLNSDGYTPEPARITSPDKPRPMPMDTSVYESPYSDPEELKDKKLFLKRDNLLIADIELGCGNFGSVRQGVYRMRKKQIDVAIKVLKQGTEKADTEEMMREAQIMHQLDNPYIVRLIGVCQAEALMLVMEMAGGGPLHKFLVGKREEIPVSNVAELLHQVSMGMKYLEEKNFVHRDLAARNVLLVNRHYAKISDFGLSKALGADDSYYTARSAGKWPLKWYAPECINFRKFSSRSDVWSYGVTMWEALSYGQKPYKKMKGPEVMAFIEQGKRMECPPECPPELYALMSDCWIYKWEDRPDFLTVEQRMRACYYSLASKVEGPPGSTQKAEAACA
# Tyrosine-protein kinase CSK (Homo sapiens), sequence (P41240 2-450 limits assumed): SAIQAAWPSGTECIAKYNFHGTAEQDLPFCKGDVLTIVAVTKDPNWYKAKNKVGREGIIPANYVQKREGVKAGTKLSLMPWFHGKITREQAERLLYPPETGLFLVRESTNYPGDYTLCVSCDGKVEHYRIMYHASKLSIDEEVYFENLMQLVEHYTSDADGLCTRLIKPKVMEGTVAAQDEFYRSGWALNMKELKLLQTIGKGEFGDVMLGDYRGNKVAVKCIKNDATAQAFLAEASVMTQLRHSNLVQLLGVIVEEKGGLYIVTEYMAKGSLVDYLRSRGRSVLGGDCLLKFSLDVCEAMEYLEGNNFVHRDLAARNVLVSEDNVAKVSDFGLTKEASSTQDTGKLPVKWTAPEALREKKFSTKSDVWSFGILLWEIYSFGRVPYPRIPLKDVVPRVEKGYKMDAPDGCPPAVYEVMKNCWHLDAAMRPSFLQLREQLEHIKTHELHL
# Death-associated protein kinase 1 (Homo sapiens), sequence (P53355 whole entry, looked up): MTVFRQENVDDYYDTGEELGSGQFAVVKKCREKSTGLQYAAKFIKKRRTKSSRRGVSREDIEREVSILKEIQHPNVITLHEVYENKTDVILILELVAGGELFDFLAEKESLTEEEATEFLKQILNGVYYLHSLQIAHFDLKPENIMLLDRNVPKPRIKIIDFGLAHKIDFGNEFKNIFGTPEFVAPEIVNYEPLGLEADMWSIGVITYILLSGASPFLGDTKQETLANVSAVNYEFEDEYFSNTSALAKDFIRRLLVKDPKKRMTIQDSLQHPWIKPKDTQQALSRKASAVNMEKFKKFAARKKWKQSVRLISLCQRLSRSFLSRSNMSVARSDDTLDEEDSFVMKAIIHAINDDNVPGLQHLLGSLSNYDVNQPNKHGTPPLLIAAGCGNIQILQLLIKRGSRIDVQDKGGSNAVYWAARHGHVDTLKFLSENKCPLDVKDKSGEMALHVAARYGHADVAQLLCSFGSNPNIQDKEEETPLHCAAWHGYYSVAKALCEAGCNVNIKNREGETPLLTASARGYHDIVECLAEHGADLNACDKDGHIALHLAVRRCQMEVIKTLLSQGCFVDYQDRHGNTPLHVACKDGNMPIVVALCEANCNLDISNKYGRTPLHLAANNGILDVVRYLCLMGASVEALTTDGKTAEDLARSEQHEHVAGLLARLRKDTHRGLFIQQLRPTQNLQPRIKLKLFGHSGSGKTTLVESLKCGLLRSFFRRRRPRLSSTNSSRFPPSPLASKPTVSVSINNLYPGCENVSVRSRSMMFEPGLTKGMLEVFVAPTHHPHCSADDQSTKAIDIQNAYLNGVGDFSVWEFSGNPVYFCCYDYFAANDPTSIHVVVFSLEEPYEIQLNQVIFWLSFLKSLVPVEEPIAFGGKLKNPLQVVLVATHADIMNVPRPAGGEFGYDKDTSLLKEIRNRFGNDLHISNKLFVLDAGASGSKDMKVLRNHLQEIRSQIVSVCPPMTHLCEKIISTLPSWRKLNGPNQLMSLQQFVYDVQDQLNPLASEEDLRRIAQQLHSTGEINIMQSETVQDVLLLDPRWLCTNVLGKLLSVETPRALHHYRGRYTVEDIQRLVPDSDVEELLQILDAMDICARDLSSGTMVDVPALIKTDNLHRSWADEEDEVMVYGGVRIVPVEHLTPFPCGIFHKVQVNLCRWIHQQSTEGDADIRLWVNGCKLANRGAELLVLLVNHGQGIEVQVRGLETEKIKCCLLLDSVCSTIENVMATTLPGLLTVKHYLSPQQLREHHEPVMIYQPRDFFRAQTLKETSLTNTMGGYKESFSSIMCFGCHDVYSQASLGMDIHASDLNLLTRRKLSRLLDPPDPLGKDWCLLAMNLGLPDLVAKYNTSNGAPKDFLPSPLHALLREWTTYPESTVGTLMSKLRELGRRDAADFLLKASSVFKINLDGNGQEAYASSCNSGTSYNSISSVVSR
# Ephrin type-B receptor 1 (Homo sapiens), sequence (P54762 whole entry): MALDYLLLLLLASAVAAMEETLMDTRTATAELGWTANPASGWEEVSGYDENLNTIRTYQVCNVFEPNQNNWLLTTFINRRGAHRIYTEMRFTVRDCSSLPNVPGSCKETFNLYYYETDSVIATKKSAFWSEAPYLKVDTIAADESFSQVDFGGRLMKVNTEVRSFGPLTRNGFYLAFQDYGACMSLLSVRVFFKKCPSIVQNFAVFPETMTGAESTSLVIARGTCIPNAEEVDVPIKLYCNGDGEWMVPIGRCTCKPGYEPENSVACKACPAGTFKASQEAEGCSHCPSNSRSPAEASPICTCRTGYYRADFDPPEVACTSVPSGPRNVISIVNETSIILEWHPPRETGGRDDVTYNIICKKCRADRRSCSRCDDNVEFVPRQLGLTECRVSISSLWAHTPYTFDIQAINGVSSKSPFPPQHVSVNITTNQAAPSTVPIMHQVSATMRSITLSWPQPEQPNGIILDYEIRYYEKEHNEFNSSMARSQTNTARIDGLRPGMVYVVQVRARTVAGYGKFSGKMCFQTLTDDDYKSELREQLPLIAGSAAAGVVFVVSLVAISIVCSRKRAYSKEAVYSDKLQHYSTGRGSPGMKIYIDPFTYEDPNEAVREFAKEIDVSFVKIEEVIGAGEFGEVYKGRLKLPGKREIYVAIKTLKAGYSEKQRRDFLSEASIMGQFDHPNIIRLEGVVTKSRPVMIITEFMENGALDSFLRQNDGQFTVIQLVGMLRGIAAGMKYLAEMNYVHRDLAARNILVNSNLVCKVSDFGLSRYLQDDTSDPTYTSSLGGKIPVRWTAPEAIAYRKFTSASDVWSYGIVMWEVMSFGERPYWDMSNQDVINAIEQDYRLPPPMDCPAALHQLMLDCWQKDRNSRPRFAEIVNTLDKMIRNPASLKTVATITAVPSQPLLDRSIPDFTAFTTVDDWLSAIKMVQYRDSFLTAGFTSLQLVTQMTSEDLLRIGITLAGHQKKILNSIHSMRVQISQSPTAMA
structure (smiles),measurement,setting,value
COc1cc(N2CCC(N3CCN(C)CC3)CC2)ccc1Nc1ncc(Cl)c(Nc2ccccc2S(=O)(=O)C(C)C)n1 [TAE-684],Activity,[1],88%
same,Activity,[2],113%
same,Activity,[3],33%
same,Activity,[4],79%
same,Activity,[5],92%
same,Activity,[6],107%
same,Activity,[7],66%
same,Activity,[8],30%
same,Activity,[9],60%
same,Activity,[10],35%
same,Activity,[11],107%
same,inhibition,[12],Dose-dependent effect
same,AUClast,[13],772 ng·h/mL
same,Activity,[14],122%
same,Activity,[15],18%
same,Activity,[16],5%
same,Activity,[17],47%
same,Activity,[18],129%
same,Activity,[19],53%
same,Activity,[20],68%
same,inhibition,[21],Active
same,inhibition,[22],Active
same,inhibition,[23],Active
same,inhibition,[24],inactive
same,Activity,[25],50%
same,Activity,[26],47%
same,Activity,[27],71%
same,Activity,[28],91%
same,Activity,[29],69%
same,Activity,[30],90%
same,Activity,[31],90%
same,Activity,[32],109%
same,Activity,[33],94%
same,Activity,[34],75%
same,Activity,[35],88%
